Laboratory results as given in ChEMBL document CHEMBL4373657, “Derivatives of a new heterocyclic system - pyrano[3,4-c][1,2,4]triazolo[4,3-a]pyridines: synthesis, docking analysis and neurotropic activity” (Medchemcomm, 2019).
The source made the active and inactive calls. The rule behind the calls is not given here.

Assays:
[1] = test system: Mus musculus; experiment: Antianxiety activity in mouse assessed as time spent in closed arms at 50 mg/kg, ip measured for 5 mins by elevated plus maze test (reference value: 278.2 secs); type: functional
[2] = Protection index, ratio of TD50 for neurotoxicity in ip dosed mouse to ED50 for anticonvulsant activity in ip dosed mouse; type: toxicity, organism-based; conditions: in vivo, read-out: Ratio TD50/ED50
[3] = test system: Mus musculus; experiment: Anticonvulsant activity in mouse assessed as reduction in PTZ-induced clonic seizures at 25 mg/kg, ip administered 45 mins before PTZ stimulation; type: functional, organism-based
Procedure, shortened: (§1)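 Outbred mice (18–22 g), 8 per dose. Compounds given i.p. at 10–100 mg kg–1 as a carboxymethylcellulose/Tween-80 suspension, 45 min before s.c. pentylenetetrazole 90 mg kg–1; controls received emulsifier. Endpoint was prevention of clonic seizures. ED50 was derived by Litchfield–Wilcoxon probit analysis.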

[4] = test system: Mus musculus; experiment: Anticonvulsant activity in mouse assessed as MES-induced tonic seizures at 10 to 100 mg/kg, ip administered 45 mins before electrical stimulation; type: functional, organism-based
Procedure, shortened: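 Mice, 8 per dose. Compounds given i.p. at 10, 25, 50, 75 or 100 mg kg–1 in carboxymethylcellulose/Tween-80 suspension, 45 min before maximal electroshock (50 mA, 0.2 s, 50 imp s–1); controls received emulsifier. Endpoint was prevention of the tonic-extensor phase.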

[5] = Neurotoxicity in ip dosed mouse assessed as maximum tolerated dose by rotarod test; type: toxicity, organism-based; conditions: in vivo
Procedure, shortened: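 Mice given compounds i.p. at […] to 1800 mg/kg to establish the maximal tolerated dose.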

[6] = Neurotoxicity in mouse assessed as myorelaxation at 50 to 100 mg/kg, ip measured for 2 mins by rotarod test; type: toxicity, organism-based; conditions: in vivo
Procedure, shortened: (§2)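 Mice dosed i.p. at 50–100 mg kg–1; reference drugs given at effective anticonvulsant doses. Mice were placed on a corrugated rubber-coated metal rod rotating at 5 rpm, and the number staying on for 2 min was counted. TD50 was derived by Litchfield–Wilcoxon probit analysis.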

[7] = test system: Mus musculus; experiment: Antianxiety activity in mouse assessed as increase in time spent in open arms at 50 mg/kg, ip measured for 5 mins by elevated plus maze test; type: functional
[8] = test system: Mus musculus; experiment: Anticonvulsant activity in ip dosed mouse assessed as reduction in PTZ-induced clonic seizures administered 45 mins before PTZ stimulation; type: functional; procedure, shortened: as §1
[9] = test system: Rattus norvegicus; experiment: Antianxiety activity in Wistar rat assessed as horizontal movement of animals at 50 mg/kg, ip measured for 5 mins by open field test; type: functional, organism-based
Procedure, shortened: (§3)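 Male Wistar rats (120–140 g), n = 8 per compound, control and reference. Single i.p. dose of 50 mg kg–1 as a suspension in methylcarboxycellulose with Tween-80; controls received emulsifier. Daytime, natural light. Over 5 min, horizontal movements, rearings (vertical movements) and cell sniffings were counted.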

[10] = test system: Mus musculus; experiment: Antidepressant activity in mouse assessed as total time of active swimming at 50 mg/kg, ip measured for 6 mins by forced swimming test (reference value: 282 secs); type: functional
Procedure, shortened: (§4)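 Each mouse swam in a glass container (22 cm high, 14 cm diameter) one-third filled with water, under natural light. Over 6 min, latency to first immobilization, total immobilization time and total active swimming time were recorded.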

[11] = Neurotoxicity in mouse assessed as motor coordination at 50 to 100 mg/kg, ip by rotarod test; type: toxicity, organism-based; conditions: in vivo; procedure, shortened: as §2
[12] = Neurotoxicity in ip dosed mouse assessed as myorelaxation measured for 2 mins by rotarod test; type: toxicity, organism-based; conditions: in vivo
Procedure, shortened: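 Mice were placed on a corrugated rubber-coated metal rod rotating at 5 rpm, and the number staying on for 2 min was counted. TD50 was derived by Litchfield–Wilcoxon probit analysis.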

[13] = test system: Mus musculus; experiment: Antidepressant activity in mouse assessed as total time of immobilization at 50 mg/kg, ip measured for 6 mins by forced swimming test (reference value: 81 secs); type: functional; procedure, shortened: as §4
[14] = test system: Mus musculus; experiment: Anticonvulsant activity in mouse assessed as proportion of animals displaying reduction in PTZ-induced clonic seizures at 50 mg/kg, ip administered 45 mins before PTZ stimulation relative to control; type: functional; set-up: scale not given: the % may be the effect or the level left; procedure, shortened: as §1
[15] = test system: Rattus norvegicus; experiment: Antianxiety activity in Wistar rat assessed as vertical movement of animals at 50 mg/kg, ip measured for 5 mins by open field test; type: functional, organism-based; procedure, shortened: as §3
[16] = test system: Mus musculus; experiment: Anticonvulsant activity in mouse assessed as MES-induced […] seizures at 10 to 100 mg/kg, ip administered 45 mins before electrical stimulation; type: functional, organism-based
[17] = test system: Mus musculus; experiment: Antidepressant activity in mouse assessed as latent period of first immobilization at 50 mg/kg, ip measured for 6 mins by forced swimming test (reference value: 92 secs); type: functional; procedure, shortened: as §4
[18] = test system: Rattus norvegicus; experiment: Antianxiety activity in Wistar rat assessed as increase in number of sniffing cell examinations at 50 mg/kg, ip measured for 5 mins by open field test; type: functional, organism-based; procedure, shortened: as §3
[19] = test system: Mus musculus; experiment: Sedative activity in mouse assessed as time spent in center at 50 mg/kg, ip measured for 5 mins by elevated plus maze test (reference value: 21.8 secs); type: functional
[20] = test system: Mus musculus; experiment: Antianxiety activity in mouse assessed as decrease in number of entries into closed arms at 50 mg/kg, ip measured for 5 mins by elevated plus maze test; type: functional, organism-based

Structure (SMILES) | Time [1] [s] | selectivity ratio [2] | anticonvulsant activity (active/inactive) [3] | Activity [4] | MTD [5] [mg/kg] | Activity [6] | Time [7] [s] | ED50 [8] [mg/kg] | Activity [9] | Time [10] [s] | Activity [11] | TD50 at 2 min [12] [mg/kg] | Time [13] [s] | Activity [14] [%] | Activity [15] | Activity [16] | Time [17] [s] | Activity [18] | Time [19] [s] | inhibition [20]
CC1(C)Cc2c(C#N)c(Nc3ccccc3)n3c(SCC(=O)N(c4ccccc4)c4ccccc4)nnc3c2CO1 | 133 | 27.6 | Active | inactive | 1250 | Non-Toxic | 88 | 21 | inactive | 317 | Non-Toxic | 580 | 43 | 80 | inactive | inactive | 162 | Active | 79 | 
CC1(C)Cc2c(C#N)c(Nc3ccccc3)n3c(SCC(=O)Nc4ccc(Cl)c(Cl)c4)nnc3c2CO1 |  |  |  | inactive | 1150 | Non-Toxic |  |  |  |  | Non-Toxic | > 500 |  | 20 |  | inactive |  |  |  | 
COc1ccc(CSc2nnc3c4c(c(C#N)c(Nc5ccc(C)cc5)n23)CC(C)(C)OC4)cc1 | 200.6 | 13.6 | Active | inactive | 1500 | Non-Toxic | 11.4 | 44 | inactive | 289 | Non-Toxic | 600 | 71 | 60 | inactive | inactive | 158 | Active | 88 | 
CC1(C)Cc2c(C#N)c(Nc3ccccc3)n3c(SCCCc4ccccc4)nnc3c2CO1 | 223 | 24 | Active | inactive | 1250 | Non-Toxic | 10 | 23 | inactive | 245 | Non-Toxic | 560 | 115 | 60 | inactive | inactive | 139 | Active | 67 | Active
COc1ccc(NC(=O)CSc2nnc3c4c(c(C#N)c(Nc5ccc(C)cc5)n23)CC(C)(C)OC4)cc1 |  |  |  | inactive | 1250 | Non-Toxic |  |  |  |  | Non-Toxic | > 500 |  | 40 |  | inactive |  |  |  | 
CC1(C)Cc2c(C#N)c(Nc3ccccc3)n3c(SCC(=O)c4ccc([N+](=O)[O-])cc4)nnc3c2CO1 |  |  |  | inactive | 1250 | Non-Toxic |  |  |  |  | Non-Toxic | > 520 |  | 40 |  | inactive |  |  |  | 
Cc1ccc(Nc2c(C#N)c3c(c4nnc(SCc5ccc([N+](=O)[O-])cc5)n24)COC(C)(C)C3)cc1 |  |  |  | inactive | 1200 | Non-Toxic |  |  |  |  | Non-Toxic | > 500 |  | 40 |  | inactive |  |  |  | 
CC1(C)Cc2c(C#N)c(Nc3ccccc3)n3c(SCC(=O)c4cccc([N+](=O)[O-])c4)nnc3c2CO1 | 241 | 13.6 | Active | inactive | 1000 | Non-Toxic | 8 | 36 | inactive | 276 | Non-Toxic | 490 | 84 | 60 | inactive | inactive | 147 | Active | 51 | Active
CCOC(=O)C(Sc1nnc2c3c(c(C#N)c(Nc4ccccc4)n12)CC(C)(C)OC3)c1ccccc1 (configuration not stated) | 199 | 11.8 | Active | inactive | 1200 | Non-Toxic | 6 | 44 | inactive | 284 | Non-Toxic | 520 | 76 | 60 | inactive | inactive | 156 | Active | 95 | 
CCCCN(CCCC)C(=O)CSc1nnc2c3c(c(C#N)c(Nc4ccccc4)n12)CC(C)(C)OC3 |  |  |  | inactive | 1000 | Non-Toxic |  |  |  |  | Non-Toxic | > 500 |  | 20 |  | inactive |  |  |  | 
Cc1ccc(Nc2c(C#N)c3c(c4nnc(SCc5ccccc5Cl)n24)COC(C)(C)C3)cc1 |  |  |  | inactive | 1350 | Non-Toxic |  |  |  |  | Non-Toxic | > 500 |  | 40 |  | inactive |  |  |  | 
Cc1ccc(Nc2c(C#N)c3c(c4nnc(SCC(=O)c5ccc([N+](=O)[O-])cc5)n24)COC(C)(C)C3)cc1 |  |  |  | inactive | 1250 | Non-Toxic |  |  |  |  | Non-Toxic | > 500 |  | 40 |  | inactive |  |  |  | 
COc1cccc(NC(=O)CSc2nnc3c4c(c(C#N)c(Nc5ccc(C)cc5)n23)CC(C)(C)OC4)c1 |  |  |  | inactive | 1100 | Non-Toxic |  |  |  |  | Non-Toxic | > 500 |  | 40 |  | inactive |  |  |  | 
CC1(C)Cc2c(C#N)c(Nc3ccccc3)n3c(SCC(=O)c4ccc(Cl)cc4)nnc3c2CO1 |  |  |  | inactive | 1150 | Non-Toxic |  |  |  |  | Non-Toxic | > 500 |  | 20 |  | inactive |  |  |  | 
Cc1cccc(NC(=O)CSc2nnc3c4c(c(C#N)c(Nc5ccccc5)n23)CC(C)(C)OC4)c1 |  |  |  | inactive | 1300 | Non-Toxic |  |  |  |  | Non-Toxic | > 500 |  | 20 |  | inactive |  |  |  | 
